Screens deposited in PubChem by several laboratories.
Hits are enriched below; roughly 3.9% of the tested compounds scored in any of these assays.
Rad51 HR inh: blocks human Rad51 in homologous recombination; Q06609; hRad51 DNA strand exchange, fluorescence dequenching; inhibition, % at 10 µM; 200,000 compounds, 0.085% hits; AID 1385;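 active = inhibition above 40% at the single screening dose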;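 note: 0% = DMSO control wells and 100% = blanks with heterologous ssDNA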
Target sequence (Q06609 whole entry, looked up): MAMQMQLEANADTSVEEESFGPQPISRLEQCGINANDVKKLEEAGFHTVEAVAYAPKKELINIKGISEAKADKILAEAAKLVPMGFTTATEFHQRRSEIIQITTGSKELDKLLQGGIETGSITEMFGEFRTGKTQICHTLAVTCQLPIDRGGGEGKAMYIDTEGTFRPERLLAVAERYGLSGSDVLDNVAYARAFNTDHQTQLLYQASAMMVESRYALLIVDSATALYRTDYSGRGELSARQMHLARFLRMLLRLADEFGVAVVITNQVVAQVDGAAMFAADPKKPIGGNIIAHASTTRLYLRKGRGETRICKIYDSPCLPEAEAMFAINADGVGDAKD
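material = hRad51 filaments on single-stranded DNA | timing = filaments 15 min 37 °C, then compound 30 min | signal = FRET fluorescence dequenching, excitation 485 nm, emission 520 nm | benchmarks = control wells and blank wells on each plate | evaluation = percent inhibition relative to plate controls and blanks | compound = 10 µM final, single point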
STAT1 act: increases IFN-gamma driven STAT1 reporter signal; NIH 3T3 STAT1-luciferase reporter, luminescence; 100% = IFN-gamma alone, no compound; activation (% of control), % at 5.5 µM; 200,000 compounds, 2.6% hits;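 active = activation above the screen-wide mean activation plus 3 SD, cut at about 130% in these data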;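 note: raw ratio to IFN-gamma control signal so 100% means no change and 0% no light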
FLuc inh counter: inhibits firefly luciferase, flagging false hits in luciferase inhibition screens; ATPLite firefly luciferase biochemical luminescence, 10 min; inhibition, % at 10 µM; 200,000 compounds, 1.5% hits; AID 1006;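 active = inhibition above about 50% when tested at 10 µM, limit read from the data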
FLuc stim CS: firefly luciferase counter-screen for stimulation assays; ATPlite luciferase biochemical, luminescence, 10 min; 0 = ATP-free wells, 1 = DMSO control; activation factor at 10 µM; AID 1027; 200,000 tested, under 10 active; P08659;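 active = luciferase activation factor, scaled between plate controls, of at least 2 with compound at 10 µM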
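System: Luciferase/luciferin detection reagent, cell-free biochemical luciferase assay | Medium: PBS buffer for ATP | Dosing: Test compounds dosed from 2 mM stocks in 100% DMSO | Timing: 10 min at ambient temperature | Signal: Luminescence measurement of luciferase light output | Evaluation: Luciferase activation, seen as luminescence increase over controls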
NF-kB expr up: compounds increasing NF-kB expression in human neuronal cells; NF-kB reporter expression; active compounds read high; fold change at 12.5 µM; 190,000 compounds, 1.6% hits; in the data active = fold change above about 3.3
APP 5'UTR act: APP 5'UTR luciferase reporter activation; SH-SY5Y APP 5'UTR luciferase reporter, luminescence; zero percent = DMSO vehicle wells; activation, % at 2 µM; 190,000 compounds, 1% hits; AID 1276;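 active = activation above a set limit, based on mean plus 3 SD of controls, cut at about 140% in these data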
* marks the source's active call; other numbers are inactive results; i = inactive; x = no result given.

SMILES | Rad51 HR inh | STAT1 act | FLuc inh counter | FLuc stim CS | NF-kB expr up | APP 5'UTR act
O=C(Nc1ccc2c(c1)OCO2)Nc1cnccn1 | x | 118 | 8 | 0.9 | 1.8 | 20
C=CCN=C1NN=C(c2ccc3c(c2)OCCO3)CS1 | 9 | 40 | 94* | 0.1 | 1.2 | 58
CC(C)Oc1cccc(C(=O)C2CCCN(C(=O)CCn3cnnn3)C2)c1 (centres undefined) | 0 | 104 | -2 | 1 | 1.1 | 5
O=C(Nc1cccnc1Cl)c1noc2c1CCc1ccccc1-2 | 0 | 135* | 18 | 0.8 | 2.6 | 103
CCOc1ccc(-c2cc(C(=O)NCCCN3CCN(CC)CC3)c3ccccc3n2)cc1 | -8 | 99 | 67* | 0.3 | 0.73 | 25
Clc1ccc(/C(Cc2nc3ccccc3[nH]2)=N\Nc2ccccc2)cc1 | x | 136* | 10 | 0.9 | 2.6 | 78
CN1CCN(C(=O)c2ccc(-c3cccs3)s2)CC1 | 5 | x | x | x | x | x
Cc1ccc(-n2[nH]c(=O)c3cccnc32)cc1 | 5 | 100 | -4 | 1 | 1.3 | 5
COC(=O)c1ccc(Cn2nc([N+](=O)[O-])c(Br)c2C)cc1 | -13 | x | x | x | x | x
CCc1ccc(C2C(C(=O)O)c3ccccc3C(=O)N2C)cc1 (centres undefined) | -7 | 98 | -12 | 1.1 | 1.3 | x
COc1cc([N+](=O)[O-])ccc1N=Nc1c(N)[nH]n(-c2ccccc2)c1=O | 0 | 97 | 4 | 1 | 1.1 | 1
Nc1nc(-c2ccc3c(c2)CCO3)cs1 | x | 125 | 11 | 0.9 | 1.7 | 45
O=c1c(C(c2ccc(F)cc2)c2c(O)nc3n(c2=O)CCS3)c(O)nc2n1CCS2 | -2 | x | x | x | x | x
Cc1cc2c(nc1C)CCCN2C[C@@H](C)O/N=C1/[C@H]2CCn3c(=O)n(-c4ccccc4)c(=O)n3[C@H]2[C@H](O)[C@@H]2O[C@H]12 | 4 | 100 | -6 | 1.1 | 3.4* | -11
CN(C(=O)c1ccc(=O)n(Cc2ccc(Cl)cc2)c1)c1ccccc1 | -11 | 98 | -1 | 1 | 0.97 | 26
O/C(=C\c1nc2ccccc2nc1/C=C(\O)c1ccccc1)c1ccccc1 | -58 | 134* | 73* | 0.3 | 1.2 | 83
CCOc1ccc(N2CC(=O)N(c3ccc(OCC)cc3)CC2=O)cc1 | 2 | 101 | 0 | 1 | 1 | -3
O=C(NC(=O)N1CCN(c2ccc([N+](=O)[O-])cn2)CC1)c1c(Cl)cccc1Cl | 7 | x | x | x | x | x
COc1cc(C=O)ccc1OCc1cccc(Br)c1 | -34 | 130* | 30 | 0.7 | 1.1 | 58
Fc1ccc(-c2ccc(Nc3cccc(F)c3)nn2)cc1 | 8 | 144* | 9 | 0.9 | 1.7 | 56
Cc1ccc(NC(=O)c2cc(C)n(-c3cccc(C)c3)c2C)cc1 | 7 | 43 | 74* | 0.3 | 1.7 | 63
N#CC(=NCc1cccnc1)C1=C(O)c2ccccc2C1=O | -20 | x | x | x | x | x
CN(C)CCCNC(=S)Nc1ccc(-c2ccccc2)cc1 | 2 | x | x | x | x | x
Cc1nn(-c2ccccc2)c(Cl)c1/C=N/NC(=O)c1ccncc1 | -5 | x | x | x | x | x
c1csc(-c2cnc3ccccc3n2)c1 | 8 | 129* | 17 | 0.8 | 2.6 | 93
SMILES | Rad51 HR inh | STAT1 act | FLuc inh counter | FLuc stim CS | NF-kB expr up | APP 5'UTR act
c1ccc(SCc2nc(-c3cccnc3)no2)cc1 | -2 | 133* | 5 | 0.9 | 3.1 | 46
CCn1cc(-c2n[nH]c(=S)n2-c2ccc(C)cc2Br)c(=O)c2ccc(C)nc21 | 6 | x | x | x | x | x
O=C1CCC/C1=C/Nc1ccc2c(c1)OCO2 | -9 | 118 | 5 | 1 | 0.9 | 13
C#CCOCCOCCOCCNc1nc(N2CCN(C(=O)C([C@@H](C)CC)n3cc(C(N)COC(=O)C(F)(F)F)nn3)CC2)nc(N2CCN(C(=O)[C@H](CCCCN)n3cc(C(N)[C@H](C)CC)nn3)CC2)n1 (some centres undefined) | -3 | x | x | x | x | x
NCc1ccc(-c2nc3ccccc3o2)cc1 | x | x | 4 | 1 | x | x
O=C(CSc1ccc(-c2nc3ccccc3[nH]2)cn1)Nc1ccc2c(c1)OCCO2 | 5 | 113 | 2 | 1 | 1.4 | 57
O=C(COC(=O)c1n[nH]c2ccccc12)Nc1ccccc1 | 3 | 133* | 0 | 1 | 1.1 | 43
CC(C)CC(=O)Nc1ccc2oc(-c3cccnc3)nc2c1 | 2 | 124 | 49 | 0.5 | 2.1 | 50
O=C(Nc1ccc(F)c(F)c1)c1ccc2c(c1)OCO2 | -4 | 138* | 21 | 0.8 | 2.5 | 81
Cc1ccnc(NC(=O)c2ccc3c(c2)OCO3)c1 | 1 | 76 | 92* | 0.1 | 4.2* | 206*
COC(=O)Cc1ccc(NC(=S)N2CCCC(C)C2)cc1 (centres undefined) | x | 104 | 89* | 0.1 | 1.5 | 30
O=C(Nc1ccccc1)c1ccn[nH]1 | 0 | 138* | 14 | 0.9 | 3.4* | 80
COc1cc(CNC(=O)c2ccc3c(c2)S(=O)(=O)c2ccccc2C3=O)cc(OC)c1 | 2 | x | x | x | x | x
Cc1ccc(NC(=O)Nc2ccc3c(c2)N(C)C(=O)CS3)nc1 | 2 | 129* | -3 | 1 | 1.1 | -1
CCCCn1c(SCC(=O)Nc2cccc(OC)c2)nc2ccc(N3CCOCC3)cc2c1=O | -2 | 97 | 1 | 1 | 0.86 | 14
N/C(=N\OC(=O)Cc1ccccc1)c1cccnc1 | -1 | 104 | 2 | 1 | 1.6 | 5
O=C(Nc1nc2c(s1)CCCC2)c1cccnc1 | 4 | 139* | 35 | 0.6 | 4* | 125
CCn1nc(C)c(CNC(=O)CC2C(=O)NCCN2CC(C)(C)C)c1C (centres undefined) | 9 | 109 | -1 | 1 | 1 | 4
Cc1ccc(C(=O)COC(=O)c2cccs2)cc1 | -2 | 77 | 92* | 0.1 | 7.5* | 198*
O=C(CC(Nc1cccc(Cl)c1Cl)C(=O)O)c1ccccc1 (centres undefined) | -1 | 103 | -7 | 1.1 | 0.97 | -14
CCOc1ccc(NC(=O)c2nn(C)cc2Br)cc1 | 2 | 121 | 70* | 0.3 | 2.2 | 62
O=C(c1cc2c(=O)n3ccccc3nc2s1)N1CCOCC1 | x | 131* | 1 | 1 | 2 | 45
C#CCN(C(=O)CC1C(=O)NCCN1C/C=C/c1ccccc1)C1CCCCC1 (centres undefined) | 23 | 96 | -6 | 1.1 | 0.97 | -2
O=C(CSc1nc2ccccc2[nH]1)Nc1nc(-c2ccc(Br)cc2)cs1 | -2 | 104 | -7 | 1.1 | 0.91 | -3
Nc1nnc(SCc2coc(-c3ccc(Cl)cc3)n2)s1 | 11 | 143* | 1 | 1 | 1.9 | 46
COC(=O)C(C)N1C(=O)S/C(=C\c2cc(C)n(-c3ccccn3)c2C)C1=O (centres undefined) | -13 | 125 | 56* | 0.4 | 2.9 | 109
Cc1ccc(Nc2nc(N)nc(CSc3ncccn3)n2)cc1 | 0 | 130* | 6 | 0.9 | 5.4* | 104
CC(C)Oc1ccc(/C=C/C(=O)NCC2COc3ccccc3O2)cc1 (centres undefined) | 7 | x | x | x | x | x
CCCOc1cccc(C(=O)Nc2ccc(Br)cc2F)c1 | -7 | 136* | 10 | 0.9 | 2.5 | 128
